From PubChem BioAssay AID602425 (Sanford-Burnham Center for Chemical Genomics, 2012)
Active and inactive are the calls of the source.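 The calls were made as follows: active = IC50 of 80 µM or lower; inactive = the rest.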

Target: glucose-6-phosphate dehydrogenase-6-phosphogluconolactonase (PfGluPho) [Plasmodium falciparum 3D7]
Assay: inhibition of P. falciparum G6PD rate – biochemical, kinetic direct NADPH detection, set 3, orthogonal assay for PfG6PD antimalarial inhibitor project, SAR follow-up (AID 602425)
Conditions: recombinant PfG6PDH, direct NADPH fluorescence kinetic
Method in brief: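 Also added: G6P 20 µM and NADP 3 µM final / Assay system: PfG6PDH enzyme / Quantity: enzyme 0.2 µg/mL final / Detection: kinetic NADPH fluorescence, excitation 340 nm, emission 450 nm / Medium: pH 7.5 Tris-HCl (50 mM), 3.3 mM MgCl2, Tween 20, BSA / Timing: reads at 5-min intervals / Doses: test compounds in dose-response series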

SMILES	IC50
CCN1CCC[C@@H]1CNC(=O)c1ccc2c(c1)NC(=O)c1ccccc1N2	> 80 µM (inactive)
CCN1CCC(NC(=O)c2ccc3c(c2)NC(=O)c2ccccc2S3)C1 (configuration not stated)	> 80 µM (inactive)
CN1CCC(NC(=O)c2ccc3c(c2)NC(=O)c2ccccc2S3)C1 (configuration not stated)	> 80 µM (inactive)
CCN1CCCCC1CNC(=O)c1ccc2c(c1)NC(=O)c1ccccc1S2 (configuration not stated)	> 80 µM (inactive)
O=C(NCC1CCCCN1)c1ccc2c(c1)NC(=O)c1ccccc1S2 (configuration not stated)	41.4 µM
CCCN1CCCCC1CNC(=O)c1ccc2c(c1)NC(=O)c1ccccc1S2 (configuration not stated)	62.6 µM
CCCCCCN1CCCC1CNC(=O)c1ccc2c(c1)NC(=O)c1ccccc1S2 (configuration not stated)	42.2 µM
CCCN1CCC(NC(=O)c2ccc3c(c2)NC(=O)c2ccccc2S3)C1 (configuration not stated)	> 80 µM (inactive)
CN1CCCCC1CNC(=O)c1ccc2c(c1)NC(=O)c1ccccc1S2 (configuration not stated)	71.4 µM
CCN1CCC[C@@H]1CNC(=O)c1ccc2c(c1)NC(=O)c1cc(F)ccc1S2	49.1 µM

More lines, now with the values ahead:

IC50	SMILES
11.4 µM	CCCN1CCC[C@@H]1CNC(=O)c1ccc2c(c1)NC(=O)c1ccccc1S2
18.5 µM	CCCCN1CCCC1CNC(=O)c1ccc2c(c1)NC(=O)c1ccccc1S2 (configuration not stated)
40.3 µM	O=C(NC[C@H]1CCCN1)c1ccc2c(c1)NC(=O)c1ccccc1S2
0.212 µM	CCN1CCC[C@@H]1CNC(=O)c1ccc2c(c1)NC(=O)c1cccc(C)c1S2
23.3 µM	CN1CCCC1CNC(=O)c1ccc2c(c1)NC(=O)c1ccccc1S2 (configuration not stated)
24.4 µM	CCN1CCC[C@@H]1CNC(=O)c1ccc2c(c1)NC(=O)c1cc(C)ccc1S2
4.34 µM	CCN1CCC[C@@H]1CNC(=O)c1ccc2c(c1)NC(=O)c1ccc(F)cc1S2
